In ChEMBL document CHEMBL2311279, “Discovery of a new series of [1,2,4]triazolo[4,3-a]quinoxalines as dual phosphodiesterase 2/phosphodiesterase 10 (PDE2/PDE10) inhibitors” (Bioorg Med Chem Lett, 2013):

Key:
[1] = Ratio of drug level brain to plasma in Sprague-Dawley rat at 10 mg/kg, sc after 1 hr; type: ADME, organism-based; design: dose 10 mg/kg, route subcutaneous; conditions: read-out: BPR
Summary of the method: (§1)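 Male rats dosed once at 10 mg/kg, subcutaneously or orally. Vehicle was mostly 20% HP-b-CD at pH 4, with some dosing in 0.5% methocel suspension or H2O + tartaric acid. Brain (ng/g) and plasma (ng/mL) were sampled 1 h after dosing, and the brain/plasma ratio was derived from these. Values are geometric means of at least two runs ± SEM.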

[2] = Plasma concentration in Sprague-Dawley rat at 10 mg/kg, sc after 1 hr; type: ADME, organism-based; design: dose 10 mg/kg, route subcutaneous; summary of the method: as §1
[3] = Drug level in Sprague-Dawley rat brain at 10 mg/kg, sc after 1 hr; type: ADME, organism-based; design: dose 10 mg/kg, route subcutaneous; conditions: read-out: Drug uptake; summary of the method: as §1
[4] = biological target: cGMP-dependent 3',5'-cyclic phosphodiesterase (Homo sapiens, UniProt O00408); experiment: Inhibition of human recombinant PDE2A expressed in Sf9 cells by scintillation proximity assay
[5] = Selectivity ratio of IC50 for rat PDE10A to IC50 for human recombinant PDE2A
Summary of the method: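 Inhibition of rat PDE10A and human PDE2A enzymes measured in vitro. IC50 values are mean ± SD of at least two experiments unless otherwise specified. The ratio is rat PDE10A IC50 divided by human PDE2A IC50.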

[6] = Ratio of drug level brain to plasma in Wistar rat at 10 mg/kg, sc after 1 hr; type: ADME, organism-based; design: dose 10 mg/kg, route subcutaneous; conditions: read-out: BPR; summary of the method: as §1
[7] = Plasma concentration in Wistar rat at 10 mg/kg, sc after 1 hr; type: ADME, organism-based; design: dose 10 mg/kg, route subcutaneous; summary of the method: as §1
[8] = Drug level in Wistar rat brain at 10 mg/kg, sc after 1 hr; type: ADME, organism-based; design: dose 10 mg/kg, route subcutaneous; conditions: read-out: Drug uptake; summary of the method: as §1
[9] = Ratio of drug level brain to plasma in Wistar rat at 10 mg/kg, po after 1 hr; type: ADME, organism-based; design: dose 10 mg/kg, route oral; conditions: read-out: BPR; summary of the method: as §1
[10] = Plasma concentration in Wistar rat at 10 mg/kg, po after 1 hr; type: ADME, organism-based; design: dose 10 mg/kg, route oral; summary of the method: as §1
[11] = Drug level in Wistar rat brain at 10 mg/kg, po after 1 hr; type: ADME, organism-based; design: dose 10 mg/kg, route oral; conditions: read-out: Drug uptake; summary of the method: as §1
[12] = biological target: cGMP-inhibited 3',5'-cyclic phosphodiesterase 3B (Homo sapiens, UniProt Q13370); experiment: Inhibition of human recombinant PDE3B expressed in Sf9 cells by scintillation proximity assay
[13] = biological target: Dual 3',5'-cyclic-AMP and -GMP phosphodiesterase 11A (Homo sapiens, UniProt Q9HCR9); experiment: Inhibition of human recombinant PDE11A expressed in Sf9 cells by scintillation proximity assay
[14] = biological target: High affinity cGMP-specific 3',5'-cyclic phosphodiesterase 9A (Homo sapiens, UniProt O76083); experiment: Inhibition of human recombinant PDE9A expressed in Sf9 cells by scintillation proximity assay
[15] = biological target: High affinity 3',5'-cyclic-AMP phosphodiesterase 7A (Homo sapiens, UniProt Q13946); experiment: Inhibition of human recombinant PDE7A expressed in Sf9 cells by scintillation proximity assay
Phosphodiesterase 6 = experiment: Inhibition of human recombinant PDE6AB expressed in Sf9 cells by scintillation proximity assay
[16] = biological target: 3',5'-cyclic-AMP phosphodiesterase 4A (Homo sapiens, UniProt P27815); experiment: Inhibition of human recombinant PDE4A expressed in Sf9 cells by scintillation proximity assay
[17] = biological target: cGMP-specific 3',5'-cyclic phosphodiesterase (Homo sapiens, UniProt O76074); experiment: Inhibition of human recombinant PDE5A expressed in Sf9 cells by scintillation proximity assay
[18] = biological target: cGMP-inhibited 3',5'-cyclic phosphodiesterase 3A (Homo sapiens, UniProt Q14432); experiment: Inhibition of human recombinant PDE3A expressed in Sf9 cells by scintillation proximity assay
Hippocampus = experiment: Drug uptake in Wistar rat hippocampus at 0.03 mg/kg, iv after 2 to 30 mins; type: ADME, organism-based; design: dose 0.03 mg/kg, route intravenous; conditions: in vivo
Summary of the method: (§2)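 Male Wistar rats (180–200 g) received 0.03 mg/kg i.v. and were killed at 2, 5, 10 and 30 min, with 3 rats per time point. Brains were rapidly removed and dissected into striatum, hippocampus and whole cortex. Each region was homogenized by ultrasonic probe in 4 volumes of 75% acetonitrile and centrifuged, then drug was quantified by LC-MS.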

[19] = biological target: Dual specificity calcium/calmodulin-dependent 3',5'-cyclic nucleotide phosphodiesterase 1B (Homo sapiens, UniProt Q01064); experiment: Inhibition of human recombinant PDE1B expressed in Sf9 cells by scintillation proximity assay
Cortex = experiment: Drug uptake in Wistar rat cortex at 0.03 mg/kg, iv after 2 to 30 mins; type: ADME, organism-based; design: dose 0.03 mg/kg, route intravenous; conditions: in vivo; summary of the method: as §2
Striatum = experiment: Drug uptake in Wistar rat striatum at 0.03 mg/kg, iv after 2 to 30 mins; type: ADME, organism-based; design: dose 0.03 mg/kg, route intravenous; conditions: in vivo; summary of the method: as §2
[20] = Ratio of drug level brain to plasma in Sprague-Dawley rat at 10 mg/kg, po after 1 hr; type: ADME, organism-based; design: dose 10 mg/kg, route oral; conditions: read-out: BPR; summary of the method: as §1
[21] = Plasma concentration in Sprague-Dawley rat at 10 mg/kg, po after 1 hr; type: ADME, organism-based; design: dose 10 mg/kg, route oral; summary of the method: as §1
[22] = Drug level in Sprague-Dawley rat brain at 10 mg/kg, po after 1 hr; type: ADME, organism-based; design: dose 10 mg/kg, route oral; conditions: read-out: Drug uptake; summary of the method: as §1

Sequence of cGMP-dependent 3',5'-cyclic phosphodiesterase (O00408 whole entry): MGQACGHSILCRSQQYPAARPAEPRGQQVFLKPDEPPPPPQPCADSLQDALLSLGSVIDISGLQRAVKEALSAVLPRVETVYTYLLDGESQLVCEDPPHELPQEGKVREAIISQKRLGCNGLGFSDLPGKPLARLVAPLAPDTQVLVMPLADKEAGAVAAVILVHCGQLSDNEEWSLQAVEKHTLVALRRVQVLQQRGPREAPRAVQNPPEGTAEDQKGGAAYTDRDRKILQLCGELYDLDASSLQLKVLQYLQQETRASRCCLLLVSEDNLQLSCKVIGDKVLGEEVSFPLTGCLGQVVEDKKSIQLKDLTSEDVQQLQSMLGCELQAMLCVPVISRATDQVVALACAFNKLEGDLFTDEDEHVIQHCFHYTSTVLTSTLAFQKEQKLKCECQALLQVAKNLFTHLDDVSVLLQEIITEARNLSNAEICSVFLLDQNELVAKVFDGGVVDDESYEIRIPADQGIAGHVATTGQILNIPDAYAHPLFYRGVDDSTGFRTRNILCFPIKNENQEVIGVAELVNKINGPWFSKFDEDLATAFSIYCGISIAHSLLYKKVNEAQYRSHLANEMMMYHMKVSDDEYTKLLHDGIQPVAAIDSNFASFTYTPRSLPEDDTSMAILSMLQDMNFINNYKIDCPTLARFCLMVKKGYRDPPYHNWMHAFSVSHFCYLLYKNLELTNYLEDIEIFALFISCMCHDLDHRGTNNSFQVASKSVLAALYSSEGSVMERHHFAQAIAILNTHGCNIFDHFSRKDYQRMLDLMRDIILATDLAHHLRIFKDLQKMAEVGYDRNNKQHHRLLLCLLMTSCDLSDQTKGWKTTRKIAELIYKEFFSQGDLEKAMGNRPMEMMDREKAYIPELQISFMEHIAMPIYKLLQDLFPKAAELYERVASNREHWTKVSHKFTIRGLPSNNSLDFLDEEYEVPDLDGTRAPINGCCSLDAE
Sequence of cGMP-inhibited 3',5'-cyclic phosphodiesterase 3A (Q14432 whole entry): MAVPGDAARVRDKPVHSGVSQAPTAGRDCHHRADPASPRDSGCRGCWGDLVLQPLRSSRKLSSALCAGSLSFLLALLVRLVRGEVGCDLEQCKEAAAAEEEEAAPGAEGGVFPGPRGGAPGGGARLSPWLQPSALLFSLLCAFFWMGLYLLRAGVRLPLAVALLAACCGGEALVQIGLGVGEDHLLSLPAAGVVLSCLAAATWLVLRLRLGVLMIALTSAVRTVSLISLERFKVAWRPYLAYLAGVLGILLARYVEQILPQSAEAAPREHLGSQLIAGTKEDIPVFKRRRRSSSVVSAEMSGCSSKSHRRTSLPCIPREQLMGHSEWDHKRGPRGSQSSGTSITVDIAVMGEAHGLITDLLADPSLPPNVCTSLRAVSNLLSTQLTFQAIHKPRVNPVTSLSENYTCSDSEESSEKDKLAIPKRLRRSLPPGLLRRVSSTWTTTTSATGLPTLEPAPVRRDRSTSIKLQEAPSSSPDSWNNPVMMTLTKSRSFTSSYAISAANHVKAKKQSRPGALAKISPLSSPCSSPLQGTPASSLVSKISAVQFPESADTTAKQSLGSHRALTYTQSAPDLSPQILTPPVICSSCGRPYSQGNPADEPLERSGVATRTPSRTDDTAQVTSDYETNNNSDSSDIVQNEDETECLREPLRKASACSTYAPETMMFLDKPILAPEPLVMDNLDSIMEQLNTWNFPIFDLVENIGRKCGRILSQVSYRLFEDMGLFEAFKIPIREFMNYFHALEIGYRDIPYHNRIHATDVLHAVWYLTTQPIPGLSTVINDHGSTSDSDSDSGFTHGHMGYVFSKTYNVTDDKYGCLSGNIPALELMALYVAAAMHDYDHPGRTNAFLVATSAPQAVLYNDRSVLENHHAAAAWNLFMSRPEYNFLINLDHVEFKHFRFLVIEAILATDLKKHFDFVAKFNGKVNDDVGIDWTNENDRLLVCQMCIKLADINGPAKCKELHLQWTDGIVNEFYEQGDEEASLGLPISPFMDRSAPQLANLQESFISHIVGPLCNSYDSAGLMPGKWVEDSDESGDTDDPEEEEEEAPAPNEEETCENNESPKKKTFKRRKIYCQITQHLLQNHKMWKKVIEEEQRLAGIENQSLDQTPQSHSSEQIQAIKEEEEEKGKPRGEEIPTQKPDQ
Sequence of High affinity 3',5'-cyclic-AMP phosphodiesterase 7A (Q13946 whole entry): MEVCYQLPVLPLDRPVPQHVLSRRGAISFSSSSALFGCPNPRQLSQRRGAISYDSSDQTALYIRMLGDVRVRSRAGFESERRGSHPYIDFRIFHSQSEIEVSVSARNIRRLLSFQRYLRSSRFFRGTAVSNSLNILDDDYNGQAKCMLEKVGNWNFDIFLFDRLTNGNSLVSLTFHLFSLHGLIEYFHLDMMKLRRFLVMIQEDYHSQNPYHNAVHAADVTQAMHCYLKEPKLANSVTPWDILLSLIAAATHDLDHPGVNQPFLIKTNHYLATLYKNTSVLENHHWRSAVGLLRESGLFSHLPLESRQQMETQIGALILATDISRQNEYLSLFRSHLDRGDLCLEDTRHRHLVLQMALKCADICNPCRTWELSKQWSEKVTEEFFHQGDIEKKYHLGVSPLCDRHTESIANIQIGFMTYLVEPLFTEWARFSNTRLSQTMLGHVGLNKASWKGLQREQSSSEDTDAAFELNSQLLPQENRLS
Sequence of Dual 3',5'-cyclic-AMP and -GMP phosphodiesterase 11A (Q9HCR9 whole entry): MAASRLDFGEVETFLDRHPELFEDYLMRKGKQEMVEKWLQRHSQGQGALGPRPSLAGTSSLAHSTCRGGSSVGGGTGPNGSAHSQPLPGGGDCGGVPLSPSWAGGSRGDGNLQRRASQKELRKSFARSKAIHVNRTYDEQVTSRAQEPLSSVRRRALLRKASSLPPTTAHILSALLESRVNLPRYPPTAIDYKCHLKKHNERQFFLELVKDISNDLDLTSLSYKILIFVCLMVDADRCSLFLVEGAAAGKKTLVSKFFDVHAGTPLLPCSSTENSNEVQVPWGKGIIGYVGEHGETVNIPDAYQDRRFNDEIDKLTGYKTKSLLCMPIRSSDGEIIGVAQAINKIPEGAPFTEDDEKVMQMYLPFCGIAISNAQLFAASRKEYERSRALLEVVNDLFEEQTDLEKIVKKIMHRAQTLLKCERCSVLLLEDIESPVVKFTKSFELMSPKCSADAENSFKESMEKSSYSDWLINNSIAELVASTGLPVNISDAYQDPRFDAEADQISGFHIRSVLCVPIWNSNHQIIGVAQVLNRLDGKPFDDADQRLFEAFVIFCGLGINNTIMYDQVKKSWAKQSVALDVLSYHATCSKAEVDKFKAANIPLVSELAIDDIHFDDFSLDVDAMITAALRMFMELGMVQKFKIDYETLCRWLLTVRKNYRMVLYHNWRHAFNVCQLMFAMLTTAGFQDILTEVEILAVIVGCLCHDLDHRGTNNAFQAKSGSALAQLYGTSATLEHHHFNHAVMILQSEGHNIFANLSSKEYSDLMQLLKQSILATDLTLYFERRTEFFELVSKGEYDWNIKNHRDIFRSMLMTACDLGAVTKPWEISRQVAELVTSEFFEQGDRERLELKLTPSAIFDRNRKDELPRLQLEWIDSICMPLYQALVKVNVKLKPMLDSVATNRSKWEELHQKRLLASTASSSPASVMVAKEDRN
Sequence of High affinity cGMP-specific 3',5'-cyclic phosphodiesterase 9A (O76083 whole entry): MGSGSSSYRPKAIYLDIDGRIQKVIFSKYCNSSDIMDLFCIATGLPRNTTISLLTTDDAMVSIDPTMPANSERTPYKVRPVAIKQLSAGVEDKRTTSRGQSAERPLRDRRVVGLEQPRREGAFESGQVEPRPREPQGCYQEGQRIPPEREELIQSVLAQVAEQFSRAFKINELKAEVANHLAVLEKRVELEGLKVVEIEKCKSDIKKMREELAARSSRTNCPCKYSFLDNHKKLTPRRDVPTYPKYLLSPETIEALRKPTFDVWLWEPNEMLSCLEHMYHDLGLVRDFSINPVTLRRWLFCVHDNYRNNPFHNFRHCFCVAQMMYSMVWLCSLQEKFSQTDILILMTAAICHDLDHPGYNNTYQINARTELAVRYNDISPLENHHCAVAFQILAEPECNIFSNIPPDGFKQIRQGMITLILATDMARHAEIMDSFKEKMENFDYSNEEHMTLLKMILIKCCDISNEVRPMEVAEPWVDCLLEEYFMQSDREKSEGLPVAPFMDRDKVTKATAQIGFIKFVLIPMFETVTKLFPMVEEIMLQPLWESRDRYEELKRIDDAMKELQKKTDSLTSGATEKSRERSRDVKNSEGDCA
Sequence of 3',5'-cyclic-AMP phosphodiesterase 4A (P27815 whole entry): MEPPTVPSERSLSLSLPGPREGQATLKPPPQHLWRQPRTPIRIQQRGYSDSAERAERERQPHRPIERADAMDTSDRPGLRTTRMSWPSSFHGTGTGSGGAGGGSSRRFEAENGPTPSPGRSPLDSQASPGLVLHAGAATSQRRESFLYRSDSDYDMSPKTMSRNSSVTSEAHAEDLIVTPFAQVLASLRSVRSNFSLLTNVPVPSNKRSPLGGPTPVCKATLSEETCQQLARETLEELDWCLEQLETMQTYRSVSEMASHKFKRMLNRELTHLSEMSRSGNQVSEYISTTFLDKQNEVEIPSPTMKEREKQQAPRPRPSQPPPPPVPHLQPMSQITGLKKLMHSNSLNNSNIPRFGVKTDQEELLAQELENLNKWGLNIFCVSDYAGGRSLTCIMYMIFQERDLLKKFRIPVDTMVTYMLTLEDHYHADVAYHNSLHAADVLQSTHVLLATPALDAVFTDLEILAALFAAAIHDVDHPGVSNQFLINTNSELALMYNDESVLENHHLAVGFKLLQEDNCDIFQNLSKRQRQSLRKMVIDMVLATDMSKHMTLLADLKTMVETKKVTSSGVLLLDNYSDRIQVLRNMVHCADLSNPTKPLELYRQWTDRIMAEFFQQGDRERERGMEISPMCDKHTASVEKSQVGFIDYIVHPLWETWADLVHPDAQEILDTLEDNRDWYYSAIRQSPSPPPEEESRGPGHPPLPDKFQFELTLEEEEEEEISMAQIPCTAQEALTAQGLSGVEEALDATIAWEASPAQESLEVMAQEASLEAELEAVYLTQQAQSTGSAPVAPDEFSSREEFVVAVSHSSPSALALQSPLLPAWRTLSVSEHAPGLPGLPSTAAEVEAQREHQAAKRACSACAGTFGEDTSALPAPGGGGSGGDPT

## CCNCc1ccc2nc(C)c3nnc(-c4ccccc4Cl)n3c2c1
[1]
  Kp at 1 h: 0.73
[2]
  concentration at 1 h: 845 ng/mL
[3]
  concentration at 1 h: 628 ng/g

## CCNC(=O)c1ccc2nc(C)c3nnc(-c4ccccn4)n3c2c1
[4]
  IC50: 263 nM

## CCOC(=O)c1ccc2nc(C)c3nnc(-c4ccccc4Cl)n3c2c1
[4]
  IC50: 4.4 nM

## Cc1nc2ccc(C(=O)NCc3ccccc3)cc2n2c(-c3ccccc3Cl)nnc12
[5]
  Ratio IC50: 32
[4]
  IC50: 0.38 nM

## CCNC(=O)c1ccc2nc(C)c3nnc(-c4ccccc4F)n3c2c1
[4]
  IC50: 2.8 nM

## Cc1nc2ccc(C(=O)N(C)Cc3ccccc3)cc2n2c(-c3ccccc3Cl)nnc12
[4]
  IC50: 19 nM

## Cc1nc2ccc(CN3CCCC(CO)C3)cc2n2c(-c3ccccc3Cl)nnc12 (centres undefined)
[6]
  Kp at 1 h: 0.18
[7]
  concentration at 1 h: 569 ng/mL
[8]
  concentration at 1 h: 99 ng/g

## CCNC(=O)c1ccc2nc(C)c3nnc(-c4ccccc4Cl)n3c2c1
[9]
  Kp at 1 h: 0.11
[10]
  concentration at 1 h: 1880 ng/mL
[11]
  concentration at 1 h: 185 ng/g

## CCNC(=O)c1ccc2nc(C)c3nnc(-c4ccccc4OC)n3c2c1
[4]
  IC50: 5.9 nM

## Cc1nc2ccc(C(=O)NCCN3CCCC3)cc2n2c(-c3ccccc3Cl)nnc12
[6]
  Kp at 1 h: 0.14
[7]
  concentration at 1 h: 1070 ng/mL
[8]
  concentration at 1 h: 143 ng/g
[4]
  IC50: 2.2 nM

## Cc1nc2ccc(CN3CCOCC3)cc2n2c(-c3ccccc3Cl)nnc12
[12]
  IC50: > 10000 nM
[13]
  IC50: > 10000 nM
[14]
  IC50: > 10000 nM
[15]
  IC50: 1910 nM
Phosphodiesterase 6
  IC50: 2280 nM
[16]
  IC50: > 10000 nM
[17]
  IC50: > 10000 nM
[18]
  IC50: 7760 nM
Hippocampus
  Drug uptake: Active
[19]
  IC50: 4900 nM
Cortex
  Drug uptake: Active
Striatum
  Drug uptake: Active
[1]
  Kp at 1 h: 0.62
[2]
  concentration at 1 h: 299 ng/mL
[3]
  concentration at 1 h: 189 ng/g
[4]
  IC50: 2.8 nM

## Cc1nc2ccc(C(=O)NCCc3ccccc3)cc2n2c(-c3ccccc3Cl)nnc12
[4]
  IC50: 1.7 nM

## Cc1nc2ccc(CN3CCC(O)CC3)cc2n2c(-c3ccccc3Cl)nnc12
[4]
  IC50: 9.7 nM

## CCNC(=O)c1ccc2nc(C)c3nnc(-c4cccnc4OC)n3c2c1
[4]
  IC50: 28 nM

## Cc1nc2ccc(CN3CCN(C)CC3)cc2n2c(-c3ccccc3Cl)nnc12
[4]
  IC50: 7.1 nM

## Cc1nc2ccc(C(=O)NCCN3CCOCC3)cc2n2c(-c3ccccc3Cl)nnc12
[6]
  Kp at 1 h: 0.034
[7]
  concentration at 1 h: 2540 ng/mL
[8]
  concentration at 1 h: 88 ng/g

## CCNC(=O)c1ccc2nc(C)c3nnc(-c4cnccc4C)n3c2c1
[1]
  Kp at 1 h: 0.036
[2]
  concentration at 1 h: 2800 ng/mL
[3]
  concentration at 1 h: 98 ng/g

## CCNC(=O)c1ccc2nc(C)c3nnc(-c4cncc(OC)c4)n3c2c1
[20]
  Kp at 1 h: 0.034
[21]
  concentration at 1 h: 467 ng/mL
[22]
  concentration at 1 h: 16 ng/g
